Only some compounds are listed: those with a hit (about 2.1% of all), similar ones and a draw of the others.
CCR6 antag: CCR6 receptor antagonists, primary screen, cell-based, CHO-K1, luminescence, beta-arrestin, uHTS; CHO-K1 CCR6 PathHunter beta-arrestin, CCL20-stimulated; C-C chemokine receptor type 6 (Homo sapiens), P51684; 340,000 tested, 0.49% active; inhibition, % at 20 µM;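 active means compounds whose inhibition of the agonist-driven luminescence signal at 20 µM reaches about 50%, limit read from the data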;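 further: cells stimulated with CCL20 at 14 nM final; plate controls were DMSO with CCL20 for no effect and DMSO without agonist for full effect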
CXCR6 inh: CXCR6 receptor inhibitors, primary screen, cell-based, beta-arrestin, luminescence, CHO-K1 PathHunter, 1536-well; C-X-C chemokine receptor type 6 (Homo sapiens), O00574; inhibition, % at 20 µM; 360,000 tested, 0.36% active; AID 602244, 2012; in the data active means inhibition above about 34%, passing the limit was not always enough;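 further: antagonist mode with CXCL16 agonist at 10 nM final; 0% = 10 nM CXCL16 with DMSO and 100% = unstimulated wells without agonist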
Target sequence (O00574 whole entry, looked up): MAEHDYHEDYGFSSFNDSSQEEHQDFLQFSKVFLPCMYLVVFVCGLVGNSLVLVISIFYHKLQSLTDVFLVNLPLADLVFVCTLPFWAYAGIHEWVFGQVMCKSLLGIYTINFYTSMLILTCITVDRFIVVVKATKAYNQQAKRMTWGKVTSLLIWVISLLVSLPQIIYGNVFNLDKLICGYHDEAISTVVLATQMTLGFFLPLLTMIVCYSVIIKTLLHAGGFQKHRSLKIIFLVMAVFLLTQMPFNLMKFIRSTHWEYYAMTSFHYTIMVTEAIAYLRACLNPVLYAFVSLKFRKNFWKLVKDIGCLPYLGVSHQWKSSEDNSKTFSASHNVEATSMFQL
APJ agonist: agonists of human apelin receptor APJ, primary screen, CHO-K1 cells, PathHunter beta-arrestin, luminescence. 0% DMSO wells, 100% apelin. activation, % at 20 µM. 330,000 tested, 0.11% active. AID 2520, 2010;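 active means activation more than six SD over the plate average, tested at 20 µM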;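 further: 0% = DMSO alone and 100% = apelin-13 at 10 nM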
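assay system = CHO-K1 APJ beta-arrestin complementation cell line | input = cell density 1000 per well | dosing = compound 20 µM once, DMSO 1% | timing = compound 90 min 25 °C, reagent 1 h | measured by = luminescence from split beta-galactosidase complementation, Galacton Star/Emerald II substrate | read-out basis = APJ agonist activity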
EBI2 block: EBI2 receptor antagonists, beta-arrestin recruitment, primary screen, cell-based, luminescence, 7a,25-OHC stimulation, uHTS | G-protein coupled receptor 183 (Homo sapiens), P32249 | 360,000 tested, 0.81% active | inhibition, % at 5 µM | 7a,25-OHC stimulated | AID 651636, 2012; in the data active means inhibition above about 38%;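 further: enzyme fragment complementation signal reports receptor beta-arrestin coupling in cells; 0% = agonist plus DMSO wells and 100% = wells without agonist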
m5-HT2A agonist: mouse Htr2a agonists via beta-arrestin recruitment, primary screen, cell-based, luminescence; 5-hydroxytryptamine receptor 2A (Mus musculus), P35363; CHO-K1 mHTR2A beta-arrestin complementation; percent of 30 µM serotonin response; activation, % at 7.6 µM; 360,000 tested, 0.66% active; AID 624169, 2012;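 active means activation above a run cutoff, the mean activation of all tested compounds plus 3 SD, cut at about 14% in these data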;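 further: 0% = plate median of compound wells and 100% = 30 µM serotonin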
APJ antagonist: antagonists of human apelin receptor APJ, primary screen, CHO-K1 cells, beta-arrestin complementation, luminescence; P35414; inhibition, % at 20 µM; 330,000 tested, 0.32% active;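 active means inhibition above about 40% at 20 µM, limit read from the data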;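 further: cells challenged with 10 nM apelin-13 agonist together with compound; plate controls were apelin-13 plus DMSO wells for no effect and DMSO wells lacking apelin-13 for full effect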
APJ antag confirm: APJ antagonists blocking beta-arrestin recruitment, confirmation, cell-based, luminescence, single concentration, uHTS hits. shares compounds with APJ antagonist. antagonist mode. inhibition, % at 20 µM. 950 tested, 66% active. AID 2766, 2010; in the data active means inhibition above about 50%
The depositor's hits bear a star.

CC(/C=N/n1c(C2CCCCC2)n[nH]c1=S)=C\c1ccccc1 was read as CCR6 antag 33, CXCR6 inh 12, APJ agonist -5, EBI2 block 2, m5-HT2A agonist 0, APJ antagonist 47* and APJ antag confirm 78*.
For CC1(C)Oc2ccc3ccc(=O)oc3c2/C(=C/NNC(N)=O)C1=O the results were CCR6 antag 71*, CXCR6 inh 35, APJ agonist -10, EBI2 block 8, m5-HT2A agonist -22, APJ antagonist 50* and APJ antag confirm 62*.
Screening COC(=O)CSc1nc(NCc2ccccc2)nc(N(C)C)n1 returned CCR6 antag 0, CXCR6 inh 1, APJ agonist -2, EBI2 block 6, m5-HT2A agonist 6 and APJ antagonist 1.
`Cc1[nH]n(-c2ccccc2)c(=O)c1C(c1ccc(O)c([N+](=O)[O-])c1)c1c(C)[nH]n(-c2ccccc2)c1=O` gave CCR6 antag 45, CXCR6 inh 21, APJ agonist -4, EBI2 block 11, m5-HT2A agonist -1, APJ antagonist 40* and APJ antag confirm 41.
For CC(=O)C1=C(c2ccccc2)N(C(C)=O)n2c(C)nnc2S1 the results were CCR6 antag 100*, CXCR6 inh 31, APJ agonist -18, EBI2 block 35, m5-HT2A agonist -2, APJ antagonist 105* and APJ antag confirm 152*.
For Cc1ccc(-c2nc3cc(N)ccc3o2)cc1 the results were CCR6 antag -5, CXCR6 inh -10, APJ agonist -4, EBI2 block -11, m5-HT2A agonist -2 and APJ antagonist -1.
COc1ccc(-c2c(C)nn3c(N4CCN(Cc5ccccc5)CC4)cc(C)nc23)cc1OC was read as CCR6 antag -7, CXCR6 inh -1, APJ agonist -1, EBI2 block -7, m5-HT2A agonist -2 and APJ antagonist 10.
`O=C(c1cc2c(s1)-c1ccccc1OC2)N1CCCC1` gave CCR6 antag -12, CXCR6 inh 0, APJ agonist -3, EBI2 block 2, m5-HT2A agonist -2 and APJ antagonist 2.
Screening Cc1nn(CCC(=O)NNC(=S)NCC(C)C)c(C)c1Br returned CCR6 antag 53*, CXCR6 inh 38, APJ agonist -14, EBI2 block 22, m5-HT2A agonist -26, APJ antagonist 77* and APJ antag confirm 115*.
COc1ccc(NC(=O)CNC(c2ccccc2)c2ccccc2)cc1Cl was read as CCR6 antag 17, CXCR6 inh 5, APJ agonist -1, EBI2 block 18, m5-HT2A agonist 3 and APJ antagonist 14.
`CN1C(=O)/C(=C\c2cc(N=Nc3ccccc3)ccc2O)SC1=S` gave CCR6 antag 55*, CXCR6 inh 52*, APJ agonist -13, EBI2 block 7, m5-HT2A agonist -3, APJ antagonist 68* and APJ antag confirm 109*.
For O=C(CN1C(=O)c2ccccc2C1=O)NCC(=O)OCC(=O)c1cccc([N+](=O)[O-])c1 the results were CCR6 antag 49, CXCR6 inh 24, APJ agonist -9, EBI2 block 16, m5-HT2A agonist -2, APJ antagonist 70* and APJ antag confirm 103*.
O=C(O/N=C/c1cccc([N+](=O)[O-])c1)C1CC1 was read as CCR6 antag 9, CXCR6 inh -2, APJ agonist 1, EBI2 block -1, m5-HT2A agonist 0 and APJ antagonist -20.
